In ChEMBL document CHEMBL1124552 (J Med Chem, 1989):
Where “and” joins values, the source holds several entries; their conditions need not be identical. Equal entries are not always repeated.

Columns and labels:
[1] = Second order rate constant for Alkylation reaction by the compound (17 mM) at temperature 37 degrees C with 1 M lutidine at pH 7.4 in the presence of 10 mol equiv of 2-mercaptoethanol; type: functional
Outline: (§1)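 Decomposition followed over time by 31P NMR in 1 M lutidine buffer made with D2O, "pH" 7.4 (meter reading plus 0.4 unit for the deuterium isotope effect), with 2-mercaptoethanol as trapping agent. Concentrations of species A, B and C were tracked against time, and k1 (first alkylation) and k2 (second alkylation) were derived from them.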

[2] = First order rate constant for Alkylation reaction by the compound (17 mM) at temperature 20 degrees C with 1 M lutidine at […] in the presence of 10 mol equiv of 2-mercaptoethanol; type: functional
[3] = Second order rate constant for Alkylation reaction by the compound (17 mM) at temperature 27 degrees C with 1 M lutidine at pH 7.4 in the presence of 10 mol equiv of 2-mercaptoethanol; type: functional; outline: as §1
[4] = First order rate constant for Alkylation reaction by the compound (11 mM) at temperature 20 degrees C with 1 M lutidine at pH 7.4 in the presence of 63 mol equiv of 2-mercaptoethanol; type: functional; outline: as §1
[5] = Second order rate constant for Alkylation reaction by the compound (17 mM) at temperature 37 degrees C with 1 M lutidine at pH 7.4 in the presence of 10 mol equiv of sodium thiosulfate; type: functional
Outline: (§2)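 Run by 31P NMR in 1 M lutidine (D2O), "pH" 7.4 (corrected meter reading), 37 °C, with 10 mol equiv sodium thiosulfate as trapping agent. Overlapping A, B and C resonances were resolved by least-squares fitting to three Lorentzians or by Lorentz–Gauss resolution enhancement. This gave concentration–time estimates, from which k1 and k2 were derived.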

[6] = Pka value at 20 degrees C
Outline: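 31P NMR chemical shift recorded in unbuffered water as a function of solution pH at 20 °C. The shift versus pH data were fitted to the Henderson–Hasselbalch equation to give the pKa.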

[7] = First order rate constant for Alkylation reaction by the compound (17 mM) at temperature 37 degrees C with 1 M lutidine at pH 7.4 in the presence of 10 mol equiv of 2-mercaptoethanol; type: functional; outline: as §1
[8] = Second order rate constant for Alkylation reaction by the compound (17 mM) at temperature 47 degrees C with 1 M lutidine at pH 7.4 in the presence of 10 mol equiv of 2-mercaptoethanol; type: functional; outline: as §1
[9] = First order rate constant for Alkylation reaction by the compound (17 mM) at temperature 47 degrees C with 1 M lutidine at pH 7.4 in the presence of 10 mol equiv of 2-mercaptoethanol; type: functional; outline: as §1
[10] = First order rate constant for Alkylation reaction by the compound (17 mM) at temperature 37 degrees C with 1 M lutidine at pH 7.4 in the presence of 10 mol equiv of sodium thiosulfate; type: functional; outline: as §2
[11] = Second order rate constant for Alkylation reaction by the compound (11 mM) at temperature 20 degrees C with 1 M lutidine at pH 7.4 in the presence of 63 mol equiv of 2-mercaptoethanol; type: functional; outline: as §1
[12] = Half life period for first alkylation reaction was determined; type: ADME
Outline: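 Half-life derived from the k1 value (first alkylation, i.e. mustard disappearance), measured by 31P NMR in 1 M lutidine, "pH" 7.4, 37 °C, with trapping agent.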

[13] = First order rate constant for Alkylation reaction by the compound (17 mM) at temperature 27 degrees C with 1 M lutidine at pH 7.4 in the presence of 10 mol equiv of 2-mercaptoethanol; type: functional; outline: as §1
[14] = Average half life period was determined; type: ADME
[15] = Half life period was determined; type: ADME; settings: rat

## O=P(O)(NCCCl)NCCCl [PALIFOSFAMIDE]
[1]
  K2: 4.05 10e-3 min-1
[2]
  K1: 1.2 10e-3 min-1
[3]
  K2: 1.14 10e-3 min-1
[4]
  K1: 1.07 10e-3 min-1
[5]
  K2: 4.29 10e-3 min-1
[6]
  Pka: 4.28
[7]
  K1: 9.03 10e-3 min-1
[8]
  K2: 20 10e-3 min-1
[9]
  K1: 34.3 10e-3 min-1
[10]
  K1: 8.29 10e-3 min-1
[11]
  K2: 0.63 10e-3 min-1
[12]
  T1/2: 1.28 h and 2.85 h
[13]
  K1: 2.36 10e-3 min-1

## O=P1(NCCCl)OCCC(O)N1CCCl (stereo unspecified) [ALDOIFOSFAMIDE]
[14]
  half-life: 0.733 h
[15]
  half-life: 1 h

## OC1CCOP(NCCCl)N1CCCl (trans isomer)
[14]
  half-life: 1.03 h
